According to ChEMBL document CHEMBL4808178 (J Med Chem, 2021):
Active and inactive are the calls of the source. The rule behind the calls is not given here.

What was measured:
[1] = Cmax in Sprague-Dawley rat at 25 mg/kg, po measured up to 48 hrs by LC-MS/MS analysis; type: ADME, organism-based; parameters: route oral, dose 25 mg/kg, time <=48; details: in vivo
Procedure, shortened: (§1)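 Overnight-fasted male SD rats (about 250−270 g), three per group, single oral 25 mg/kg; test compound suspended in 5% CMC-Na, control as sodium salt in phosphate buffer. Blood sampled 0.25–48 h, plasma by centrifugation, stored −40 °C, quantified by LC−MS/MS against plasma standard curve (3–3000 ng/mL) with internal standard; model-fitted PK parameters.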

[2] = test system: HCT-116; assay: Antitumor activity against human HCT116 cells xenografted in BALB/c athymic nude mouse assessed as tumor growth inhibition at 90 mg/kg, po administered twice daily for 4 weeks and measured every 3 days; type: functional; details: HCT-116, po, 672 h, read-out: TGI
Procedure, shortened: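 Male BALB/c athymic nude mice, 5 weeks old, 16−18 g, given 0.2 mL of 5 × 10⁷ cells/mL HCT-116 in right armpit. At about 100 mm³, randomized to groups of five; intragastric dosing twice daily for 4 weeks. Tumor volume and body weight every 3 days; tumors weighed after sacrifice; organs HE-stained.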

[3] = test system: HCT-116; assay: Induction of apoptosis in human HCT116 cells assessed as late apoptotic cells at 10 uM after 24 hrs by annexin V-FITC/propidium iodide staining based flow cytometry (reference value: 5.1%); type: functional
[4] = test system: HCT-116; assay: Induction of apoptosis in human HCT116 cells assessed as viable cells at 5 uM after 24 hrs by annexin V-FITC/propidium iodide staining based flow cytometry (reference value: 88.3%); type: functional; details: read-out: Activity
[5] = molecular target: Serine/threonine-protein kinase PLK1 (Homo sapiens) (UniProt P53350); assay: Inhibition of PLK1 (unknown origin) assessed as residual activity at 1 uM relative to control
Procedure, shortened: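 Commercial profiling service against a 208-kinase panel; single concentration 1 μmol/L; residual kinase activity expressed relative to control.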

[6] = Toxicity in BALB/c mouse xenografted with human HCT116 cells assessed as effect on spleen tissue at 60 to 90 mg/kg, po administered twice daily for 4 weeks and measured every 3 days by HE staining based assay; type: organism-based, HCT-116; details: in vivo, 672 h, dose 60-90 mg/kg
Procedure, shortened: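 Male 5-week BALB/c nude mice (16−18 g), 0.2 mL of 5 × 10⁷ cells/mL HCT-116 injected into right armpit; at ~100 mm³ randomized, 5/group; intragastric 60 or 90 mg/kg twice daily for 4 weeks; tumor volume and body weight every 3 days; after sacrifice heart, liver, spleen, lung, kidney HE-stained.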

[7] = test system: HCT-116; assay: Induction of apoptosis in human HCT116 cells assessed as late apoptotic cells at 20 uM after 24 hrs by annexin V-FITC/propidium iodide staining based flow cytometry (reference value: 5.1%); type: functional
[8] = test system: HCT-116; assay: Effect on Wnt/beta-Catenin signaling in human HCT116 cells assessed as reduction in MMP7 mRNA level at 20 uM after 24 hrs by RT-qPCR analysis; type: functional, cell-based
Procedure, shortened: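 HCT-116 cells treated 24 h; total RNA by TRIZOL, one-step RT-qPCR: 55 °C 10 min, 95 °C 1 min, then 39 cycles of 95 °C 10 s and 60 °C 30 s, with melting-curve and no-template controls. β-Actin as internal standard; relative expression by 2^−ΔΔCt, mean ± SD (n = 3).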

[9] = test system: HCT-116; assay: Induction of apoptosis in human HCT116 cells assessed as down regulation of pro-caspase 3 level at 20 uM incubated for 24 hrs by Western blot analysis; type: functional, cell-based
Procedure, shortened: (§2)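 HCT-116 cells at 2 × 10⁵ cells/mL in DMEM/10% FBS, grown 12 h at 37 °C, then treated 24 h (vehicle DMSO). Lysates quantified by BCA, run on 10% SDS-PAGE, PVDF transfer, blocked in 5% milk/TBST, primary antibodies 4 °C overnight, HRP secondary 2 h, chemiluminescent detection; normalized to β-actin, n = 3.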

[10] = molecular target: T1, Aldehyde dehydrogenase 1A1 (Homo sapiens) (UniProt P00352); assay: Inhibition of ALDH1A1 in human HCT116 cells at 20 uM after 24 hrs by aldefluor staining based fluorescence analysis; type: cell-based; details: HCT-116
T1 sequence (whole entry): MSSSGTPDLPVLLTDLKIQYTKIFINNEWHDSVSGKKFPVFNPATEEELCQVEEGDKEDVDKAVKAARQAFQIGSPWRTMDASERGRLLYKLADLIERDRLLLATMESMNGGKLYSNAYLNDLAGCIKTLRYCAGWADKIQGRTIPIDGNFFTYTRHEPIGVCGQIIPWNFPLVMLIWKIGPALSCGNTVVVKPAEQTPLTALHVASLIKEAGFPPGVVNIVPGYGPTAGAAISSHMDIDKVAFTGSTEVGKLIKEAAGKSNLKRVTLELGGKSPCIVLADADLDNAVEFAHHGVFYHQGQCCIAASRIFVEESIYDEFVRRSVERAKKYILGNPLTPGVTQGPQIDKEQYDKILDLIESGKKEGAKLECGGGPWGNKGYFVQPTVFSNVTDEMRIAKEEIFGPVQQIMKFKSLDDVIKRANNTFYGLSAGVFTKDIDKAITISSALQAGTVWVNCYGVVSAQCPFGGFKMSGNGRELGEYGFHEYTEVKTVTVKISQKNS
Procedure, shortened: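 HCT-116 cells, 2 × 10⁵/well, grown overnight at 37 °C, 5% CO₂, then treated 24 h (vehicle DMSO). Aldefluor staining read in FITC channel by FACS for proportion of ALDH⁺ cells; DEAB-pretreated cells set baseline fluorescence.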

[11] = test system: HCT-116; assay: Effect on Wnt/beta-Catenin signaling in human HCT116 cells assessed as upregulation of DKK1 protein level after 24 hrs by Western blotting analysis; type: functional, cell-based; details: dose 5-20 µM; procedure, shortened: as §2
[12] = test system: HCT-116; assay: Inhibition of cell invasion in human HCT-116 cells at 5 uM after 24 hrs by crystal violet staining based inverted microscopic analysis; type: functional
Procedure, shortened: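 Transwell chambers ([…]); 1 × 10⁵ HCT-116 cells in serum-free medium in upper compartment, DMEM + 10% FBS as chemoattractant below; treated 24 h (vehicle DMSO); non-invading cells swabbed off, lower-surface cells crystal violet stained 30 min, counted by inverted microscope; mean ± SD, n = 3.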

[13] = test system: HCT-116; assay: Inhibition of cell stemness in human HCT116 cells assessed as reduction in number of tumor spheres at 5 uM after 10 days by microscopic analysis; type: functional, cell-based; details: time 10.0 day
Procedure, shortened: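 Sorted ALDH⁺ HCT-116 cells, 800/well, in serum-free DMEM with B27 (1:50), EGF 20 ng/mL, β-FGF 10 ng/mL; co-incubated with compound (5 μM) or DMSO vehicle for 10 days; sphere number, diameter and morphology scored from microscopy images; mean ± SD, n = 3.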

[14] = Clearance in Sprague-Dawley rat at 25 mg/kg, po measured up to 48 hrs by LC-MS/MS analysis; type: ADME, organism-based; details: in vivo; procedure, shortened: as §1
[15] = test system: MCF7; assay: Cytotoxicity against human MCF7 cells assessed as reduction in cell viability incubated for 72 hrs by MTT assay; type: functional, cell-based; details: MCF7, 72 h
Procedure, shortened: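 About 5 × 10³ cells/well, seeded overnight at 37 °C, 5% CO₂, in DMEM or RPMI-1640 with 10% FBS and antibiotics. DMSO-dissolved compounds diluted in medium, exposure 72 h.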

[16] = test system: HCT-116; assay: Induction of apoptosis in human HCT116 cells assessed as increase in Bax protein expression at 20 uM incubated for 24 hrs by Western blot analysis; type: functional, cell-based; procedure, shortened: as §2

Serine/threonine-protein kinase PLK1 (Homo sapiens), sequence (P53350 whole entry): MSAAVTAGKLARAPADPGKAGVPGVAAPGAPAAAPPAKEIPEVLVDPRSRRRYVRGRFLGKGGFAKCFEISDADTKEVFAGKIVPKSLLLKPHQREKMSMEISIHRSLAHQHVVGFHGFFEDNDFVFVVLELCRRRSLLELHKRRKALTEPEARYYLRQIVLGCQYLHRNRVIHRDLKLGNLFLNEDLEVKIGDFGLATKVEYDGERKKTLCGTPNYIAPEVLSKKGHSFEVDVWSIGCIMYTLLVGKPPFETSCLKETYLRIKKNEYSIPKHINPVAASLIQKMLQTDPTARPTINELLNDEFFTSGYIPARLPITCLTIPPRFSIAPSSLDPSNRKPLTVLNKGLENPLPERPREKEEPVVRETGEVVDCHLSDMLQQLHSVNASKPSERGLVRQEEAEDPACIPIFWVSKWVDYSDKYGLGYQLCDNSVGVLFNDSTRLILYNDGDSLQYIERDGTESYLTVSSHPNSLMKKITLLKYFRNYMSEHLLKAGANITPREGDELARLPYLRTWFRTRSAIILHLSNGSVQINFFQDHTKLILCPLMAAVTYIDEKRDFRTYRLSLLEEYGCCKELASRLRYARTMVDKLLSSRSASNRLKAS

Cmax [1]: 7020 ng/mL
Activity [5]: 40.5%
inhibition [10]: 96%
CL/F [14]: 10 mL/min/kg
Compound: O=C(NCCO)c1ccc2c(c1)nc(Nc1cccc(Cl)c1)c1ccncc12
inhibition in vivo at 90 mg/kg [2]: 69%
Activity [3]: 23.4%
viability at 5 µM [4]: 60.7%
Activity [6]: Non-Toxic
Activity [7]: 32.9%
Activity [8]: Active
Activity [9]: Active
Activity [11]: Dose-Dependent Effect
Activity [12]: Active
inhibition [13]: Active
IC50 [15]: 7.5 µM
Activity [16]: Active
